Test results from paper PMC3144758 (Bioorganic chemistry, 2010).

Biological target: Tip60 (Homo sapiens, UniProt Q92993)
Experiment: Radioactive HAT inhibition assay, Tip60
Assay type: biochemical
Outline: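 Recombinant Tip60 acetylates H4 N-terminal 20-mer peptide (100 μM) using [14C]acetyl-CoA (10 μM) at varied DMSO levels, 30 °C, in 50 mM HEPES pH 8.0, 0.1 mM EDTA, 50 μg/mL BSA, 1 mM DTT. Enzyme added after 5 min equilibration. Initial rates measured (<10% substrate consumed) by P81 filter binding, bicarbonate washes and scintillation. Readouts are fractional activity retained and IC50 (50% activity blocked). Runs at least twice.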

Chain of Tip60 (Q92993 whole entry): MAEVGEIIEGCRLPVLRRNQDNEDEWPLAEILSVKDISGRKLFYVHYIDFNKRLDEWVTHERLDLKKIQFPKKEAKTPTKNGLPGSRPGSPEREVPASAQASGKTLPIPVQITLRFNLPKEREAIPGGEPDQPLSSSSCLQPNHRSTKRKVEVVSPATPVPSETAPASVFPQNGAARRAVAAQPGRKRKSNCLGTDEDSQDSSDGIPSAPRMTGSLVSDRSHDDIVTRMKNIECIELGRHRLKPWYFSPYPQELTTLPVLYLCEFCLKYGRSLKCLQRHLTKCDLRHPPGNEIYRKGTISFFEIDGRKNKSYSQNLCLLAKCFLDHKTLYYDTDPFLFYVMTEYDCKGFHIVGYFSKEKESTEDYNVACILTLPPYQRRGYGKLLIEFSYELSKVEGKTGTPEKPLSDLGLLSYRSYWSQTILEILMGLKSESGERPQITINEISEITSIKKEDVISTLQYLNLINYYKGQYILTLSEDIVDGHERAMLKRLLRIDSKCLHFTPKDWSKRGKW

IC50 of DMSO on Tip60 activity (DMSO (v/v), H4-20 100 μM, [14C]acetyl-CoA 10 μM): 37% | Retained activity of Tip60 (at 30% of DMSO): 90%
Compound: C[S+](C)[O-] [DMSO]
